Experimental data reported in paper PMC3273977 (International Journal of Nanomedicine, 2012).

Legend:
ABCG2 = conditions: cited from earlier work
HK-2 cells = test: In vitro cytotoxicity, sulforhodamine B assay; assay type: cell-based; conditions: Homo sapiens, HK-2, 24 h, read-out: IC50 cell viability
P-glycoprotein (P-gp) = conditions: cited from earlier work
[1] = Plasma pharmacokinetics after a single intravenous injection; assay type: in vivo, mice
In short: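 Male C57Bl/6J mice (n = 15) received one intravenous dose of sunitinib malate, 1.7 μmol/kg (0.9 mg/kg), equimolar to a 20 mg/kg lysozyme conjugate. Blood was taken by cheek puncture at 1 min and at sacrifice time points, then centrifuged. Plasma sunitinib was measured by LC-MS/MS against standards of 10 ng/mL–1 μg/mL. Values are % of dose, assuming plasma volume 0.05 mL/g. Parameters come from two-compartment curve fitting.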

[2] = tested on: UUO-induced tubulointerstitial fibrosis; test: Overall antifibrotic effect in UUO-induced tubulointerstitial fibrosis; assay type: in vivo; conditions: UUO mice, daily 50 mg/kg sunitinib malate
In short: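 Male C57Bl/6J mice weighing 13–25 g had unilateral ureteral obstruction and were killed after 3 days. Sunitinib malate was given as three daily intraperitoneal injections of 50 mg/kg (94 μmol/kg), n = 7. Controls were normal mice and untreated UUO mice, n = 6 each. Kidneys were scored for collagen IV, vimentin and α-SMA immunostaining and p-PDGFR-β (Tyr740) Western blot. Data are mean ± SEM.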

[3] = Renal accumulation pharmacokinetics after a single intravenous injection; assay type: in vivo, mice
In short: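 After one intravenous dose of sunitinib malate, 1.7 μmol/kg (0.9 mg/kg), to male C57Bl/6J mice, kidneys were collected at set times and frozen at −80°C. Kidneys were homogenised in 4% BSA to 0.1 g tissue/mL. Sunitinib was measured by LC-MS/MS against homogenate standards of 10–500 ng/mL, and renal levels are expressed as % of injected dose.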

PDGFR-β = PDGFR-β (Mus musculus, UniProt P05622); test: Western blot of p-PDGFR-β in renal cortex, UUO model; assay type: in vivo; conditions: UUO mice 3 days; three daily ip injections 50 mg/kg sunitinib malate
In short: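 Male C57Bl/6J mice sacrificed after 3 days UUO; ip sunitinib malate 50 mg/kg, with 2nd/3rd doses at 24 and 48 h. Cortex homogenized in RIPA with protease/phosphatase inhibitors and EDTA. Blots blocked 1 h at room temperature in 5% milk/TBS-T. Probed overnight at 4°C with rabbit anti-p-PDGFR-β (Tyr740, 1:200) or β-actin (1:1000) in TBS-T/5% BSA.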

[4] = tested on: α-SMA, collagen IV, and vimentin; test: Immunostaining of fibrotic markers in kidney sections, UUO model; assay type: in vivo; conditions: UUO mice 3 days; daily 50 mg/kg sunitinib malate ip
In short: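 Male C57Bl/6J mice, 3-day UUO; n=7 per treatment group, n=6 per control. Dosing: single iv test compound (40 mg/kg conjugate) or equimolar iv sunitinib malate (3.4 μmol/kg), or ip sunitinib malate 50 mg/kg with 2nd/3rd doses at 24 and 48 h. Sections 3 μm, peroxide/azide block pH 5.8; 15-min boil citrate pH 6.0 (collagen IV, vimentin) or Tris/EDTA pH 9.0 (α-SMA); primaries 1 h RT (1:400, 1:400, 1:200).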

[5] = tested on: collagen 1A2, PAI-1, fibronectin, and MCP-1; test: Renal mRNA expression of profibrotic genes; assay type: in vivo; conditions: UUO mice 3 days; three daily ip injections 50 mg/kg sunitinib malate
In short: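 Male C57Bl/6J mice, 3-day UUO; groups n=6–7; single iv test compound or sunitinib malate, or ip sunitinib malate 50 mg/kg with later doses at 24 and 48 h. TaqMan qRT-PCR on whole kidney and cortex. mRNA normalized to TBP and expressed relative to non-obstructed control mice (set at 1). Mean ± SEM; one-way ANOVA, P < 0.05.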

[6] = tested on: tyrosine kinases in HK-2 cells; test: Inhibition of tyrosine kinase phosphorylation after uptake in HK-2 cells; assay type: cell-based, human; conditions: 10 μM, 24 hours incubation of HK-2 cells, lysis, ATP stimulation, Western blot
In short: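 HK-2 cells were seeded at 1.5 × 10^4 per well, serum-starved overnight, then given 10 μM test compound or 0.1% (v/v) DMSO control for 24 h. Cells were PBS-washed and lysed with protease and phosphatase inhibitors, and protein was measured by BCA. Lysate was mixed with an equal volume of 10 μM ATP in Abl buffer (pH 7.5) and held 60 min at 37°C. 10 μg protein went to SDS-PAGE, anti-phosphotyrosine (PY20) blot and densitometry.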

[7] = mice, single iv, equimolar 1.7 μmol/kg, kidneys
[8] = mice, single iv, equimolar 1.7 μmol/kg, kidneys, listed as sunitinib

PDGFR-β, sequence (P05622 32-1098): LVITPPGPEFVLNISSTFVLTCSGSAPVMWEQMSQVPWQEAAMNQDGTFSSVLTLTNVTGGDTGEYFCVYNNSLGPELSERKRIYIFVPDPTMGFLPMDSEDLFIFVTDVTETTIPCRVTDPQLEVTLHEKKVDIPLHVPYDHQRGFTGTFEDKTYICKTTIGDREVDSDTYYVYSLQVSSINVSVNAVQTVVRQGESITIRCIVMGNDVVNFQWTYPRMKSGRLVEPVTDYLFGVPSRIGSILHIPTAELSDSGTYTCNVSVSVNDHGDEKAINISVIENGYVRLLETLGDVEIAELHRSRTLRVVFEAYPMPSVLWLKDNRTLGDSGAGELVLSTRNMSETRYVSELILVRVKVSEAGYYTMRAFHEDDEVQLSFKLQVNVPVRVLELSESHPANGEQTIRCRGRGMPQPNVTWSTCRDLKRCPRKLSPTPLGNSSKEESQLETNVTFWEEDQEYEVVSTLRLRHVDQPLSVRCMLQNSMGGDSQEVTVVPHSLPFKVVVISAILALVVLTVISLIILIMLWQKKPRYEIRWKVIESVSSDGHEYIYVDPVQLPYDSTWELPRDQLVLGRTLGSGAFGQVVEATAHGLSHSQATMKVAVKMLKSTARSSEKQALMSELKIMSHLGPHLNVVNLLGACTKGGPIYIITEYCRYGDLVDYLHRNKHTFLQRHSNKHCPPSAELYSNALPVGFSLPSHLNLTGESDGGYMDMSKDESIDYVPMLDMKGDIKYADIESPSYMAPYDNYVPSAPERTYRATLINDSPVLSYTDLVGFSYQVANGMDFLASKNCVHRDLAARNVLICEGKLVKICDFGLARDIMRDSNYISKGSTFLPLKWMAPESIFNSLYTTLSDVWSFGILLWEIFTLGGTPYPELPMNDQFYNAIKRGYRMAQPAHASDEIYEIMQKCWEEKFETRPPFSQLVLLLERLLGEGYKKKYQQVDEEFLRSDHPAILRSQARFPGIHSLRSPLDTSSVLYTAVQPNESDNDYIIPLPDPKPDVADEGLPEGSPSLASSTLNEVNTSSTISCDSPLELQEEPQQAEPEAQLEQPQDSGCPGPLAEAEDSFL

- half-life ([1]; C57Bl/6J, mouse, plasma, iv, 0.9 mg/kg): 25 min
- Peripheral distribution volume (V2) ([1]; mice, single iv, equimolar 1.7 μmol/kg, plasma): 87 mL
- initial distribution volume (V1) relative to 17864-ULS-lysozyme ([1]; mice, single iv, equimolar dose): over 15 fold
- half-life ([3]; C57BI/6 J, mouse, kidneys, iv, 0.9 mg/kg): 66 min
- time to almost complete elimination from the kidneys ([3]; mice, after administration): ≤ 12 h
- time to maximum renal levels ([3]; mice, single iv, equimolar 1.7 μmol/kg): ≤ 30 min
- AUC0–∞ [3, 7]: 9.4% dose*hours
- Cmax (% of the dose) [3, 7]: 4.9%
- AUC0–∞ [3, 8]: 9.4 % dose*hours
- Cmax (% of the dose) [3, 8]: 4.9%
Structure (SMILES): CCN(CC)CCNC(=O)c1c(C)[nH]c(/C=C2\C(=O)Nc3ccc(F)cc32)c1C [Sunitinib, sunitinib]
- substrate of efflux transporter ABCG2 (ABCG2): substrate
- IC50 (HK-2 cells): 12 µM
- substrate of efflux transporter P-gp (P-glycoprotein (P-gp)): substrate
- antifibrotic effect ([2]; listed as sunitinib): reduction of some of the studied markers
- antifibrotic effect ([2]; listed as sunitinib malate): antifibrotic responses
- p-PDGFR-β levels in the renal cortex (PDGFR-β): decreased p-PDGFR-β levels in the renal cortex
- renal deposition of α-SMA, collagen IV, and vimentin [4]: decreased the deposition of vimentin in the kidneys, although these differences were not significant
- renal mRNA expression of collagen 1A2, PAI-1, fibronectin, MCP-1 [5]: significantly lower renal mRNA levels of collagen 1A2 and fibronectin
- inhibitory effect on phosphorylation of tyrosine kinases [6]: strongly inhibited multiple kinases
